Experimental data as given in ChEMBL document CHEMBL2057155, “Synthesis of betulinic acid derivatives as entry inhibitors against HIV-1 and bevirimat-resistant HIV-1 variants” (Bioorg Med Chem Lett, 2012).

Key:
[1] = test system: Human immunodeficiency virus 1; test: Antiviral activity against HIV1 NL4-3 infected in human TZM-bl cells assessed as reduction in luciferase gene expression by luminescence assay; format: functional, organism-based; conditions: Human immunodeficiency virus 1, NL4-3, TZM-bl
Method in brief: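 Single-cycle HIV-1 NL4-3 infection of TZM-bl cells; HIV-1 tat-driven luciferase expression after viral entry read as the measure of inhibition. […] control is NL4-3 infection without compound. Values are the mean of two or more independent experiments with standard deviation.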

[2] = Cytotoxicity against human TZM-bl assessed as cell viability at 4 uM after 2 days; format: cell-based; conditions: 48 h
Method in brief: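 Toxicity to TZM-bl cells was checked within the single-cycle infection assay at 4 μM.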

[3] = Cytotoxicity against human MT4 assessed as cell viability after 2 days; format: cell-based; conditions: MT4 cells, read-out: TD50

Row | SMILES | EC50 [1] [nM] | Activity [2] | CC50 at 48 h [3] [nM]
1 | C=C(C)[C@@H]1CC[C@]2(C(=O)NCCCCCCCCC(=O)N[C@@H](CCC(N)=O)C(=O)OC(C)(C)C)CC[C@]3(C)[C@H](CC[C@@H]4[C@@]5(C)CC[C@H](O)C(C)(C)[C@@H]5CC[C@]43C)[C@@H]12 | 140 | Non-toxic | 
2 | C=C(C)[C@@H]1CC[C@]2(C(=O)NCCCCCCCCC(=O)N[C@@H](CC(N)=O)C(=O)OC)CC[C@]3(C)[C@H](CC[C@@H]4[C@@]5(C)CC[C@H](O)C(C)(C)[C@@H]5CC[C@]43C)[C@@H]12 | 110 | Non-toxic | 
3 | C=C(C)[C@@H]1CC[C@]2(C(=O)NCCCCCCCCC(=O)N[C@@H](CCC(=O)OC)C(=O)OC)CC[C@]3(C)[C@H](CC[C@@H]4[C@@]5(C)CC[C@H](O)C(C)(C)[C@@H]5CC[C@]43C)[C@@H]12 | 60 | Non-toxic | 
4 | C=C(C)[C@@H]1CC[C@]2(C(=O)NCCCCCCCCC(=O)N[C@@H](C)C(=O)OC)CC[C@]3(C)[C@H](CC[C@@H]4[C@@]5(C)CC[C@H](O)C(C)(C)[C@@H]5CC[C@]43C)[C@@H]12 | 70 | Non-toxic | 
5 | C=C(C)[C@@H]1CC[C@]2(C(=O)NCCCCCCCCC(=O)N[C@H](C(=O)OC)[C@@H](C)CC)CC[C@]3(C)[C@H](CC[C@@H]4[C@@]5(C)CC[C@H](O)C(C)(C)[C@@H]5CC[C@]43C)[C@@H]12 | 140 | Non-toxic | 
6 | C=C(C)[C@@H]1CC[C@]2(C(=O)NCCCCCCCCC(=O)N[C@@H](CC(C)C)C(=O)OC)CC[C@]3(C)[C@H](CC[C@@H]4[C@@]5(C)CC[C@H](O)C(C)(C)[C@@H]5CC[C@]43C)[C@@H]12 | 160 | Non-toxic | 
7 | C=C(C)[C@@H]1CC[C@]2(C(=O)NCCCCCCCCC(=O)N[C@@H](Cc3ccccc3)C(=O)OC)CC[C@]3(C)[C@H](CC[C@@H]4[C@@]5(C)CC[C@H](O)C(C)(C)[C@@H]5CC[C@]43C)[C@@H]12 | 720 | Non-toxic | 
8 | C=C(C)[C@@H]1CC[C@]2(C(=O)NCCCCCCCCC(=O)N3CCC[C@H]3C(=O)OC)CC[C@]3(C)[C@H](CC[C@@H]4[C@@]5(C)CC[C@H](O)C(C)(C)[C@@H]5CC[C@]43C)[C@@H]12 | 160 | Non-toxic | 
9 | C=C(C)[C@@H]1CC[C@]2(C(=O)NCCCCCCCCC(=O)N[C@H](C(=O)OC)[C@@H](C)OC(C)(C)C)CC[C@]3(C)[C@H](CC[C@@H]4[C@@]5(C)CC[C@H](O)C(C)(C)[C@@H]5CC[C@]43C)[C@@H]12 | 3490 | Non-toxic | 
10 | C=C(C)[C@@H]1CC[C@]2(C(=O)NCCCCCCCCCC(=O)N[C@@H](CCC(N)=O)C(=O)OC)CC[C@]3(C)[C@H](CC[C@@H]4[C@@]5(C)CC[C@H](O)C(C)(C)[C@@H]5CC[C@]43C)[C@@H]12 | 60 | Non-toxic | 
11 | C=C(C)[C@@H]1CC[C@]2(C(=O)NCCCCCCCCCC(=O)N[C@@H](CC(N)=O)C(=O)OC)CC[C@]3(C)[C@H](CC[C@@H]4[C@@]5(C)CC[C@H](O)C(C)(C)[C@@H]5CC[C@]43C)[C@@H]12 | 80 | Non-toxic | 
12 | C=C(C)[C@@H]1CC[C@]2(C(=O)NCCCCCCCCC(=O)NCC#N)CC[C@]3(C)[C@H](CC[C@@H]4[C@@]5(C)CC[C@H](O)C(C)(C)[C@@H]5CC[C@]43C)[C@@H]12 | 440 | Non-toxic | 
13 | C=C(C)[C@@H]1CC[C@]2(C(=O)NCCCCCCCCC(=O)NCCC#N)CC[C@]3(C)[C@H](CC[C@@H]4[C@@]5(C)CC[C@H](O)C(C)(C)[C@@H]5CC[C@]43C)[C@@H]12 | 340 | Non-toxic | 
14 | C=C(C)[C@@H]1CC[C@]2(C(=O)NCCCCCCCCC(=O)N(C)CC#N)CC[C@]3(C)[C@H](CC[C@@H]4[C@@]5(C)CC[C@H](O)C(C)(C)[C@@H]5CC[C@]43C)[C@@H]12 | 810 | Non-toxic | 
15 | C=C(C)[C@@H]1CC[C@]2(C(=O)NCCCCC/C=C/C(=O)O)CC[C@]3(C)[C@H](CC[C@@H]4[C@@]5(C)CC[C@H](O)C(C)(C)[C@@H]5CC[C@]43C)[C@@H]12 | > 4000 | Non-toxic | 
16 | C=C(C)[C@@H]1CC[C@]2(C(=O)NCCCCC/C=C(/F)C(=O)O)CC[C@]3(C)[C@H](CC[C@@H]4[C@@]5(C)CC[C@H](O)C(C)(C)[C@@H]5CC[C@]43C)[C@@H]12 | > 4000 | Non-toxic | 
17 | C=C(C)[C@@H]1CC[C@]2(C(=O)NCCCCC/C=C/C(=O)NCC(=O)O)CC[C@]3(C)[C@H](CC[C@@H]4[C@@]5(C)CC[C@H](O)C(C)(C)[C@@H]5CC[C@]43C)[C@@H]12 | 150 | Non-toxic | 

Row | SMILES | EC50 [1] [nM] | Activity [2] | CC50 at 48 h [3] [nM]
18 | C=C(C)[C@@H]1CC[C@]2(C(=O)NCCCCC/C=C(/F)C(=O)NCC(=O)O)CC[C@]3(C)[C@H](CC[C@@H]4[C@@]5(C)CC[C@H](O)C(C)(C)[C@@H]5CC[C@]43C)[C@@H]12 | 410 | Non-toxic | 
19 | C=C(C)[C@@H]1CC[C@]2(C(=O)NCCOCCOCC(=O)NCC(=O)O)CC[C@]3(C)[C@H](CC[C@@H]4[C@@]5(C)CC[C@H](O)C(C)(C)[C@@H]5CC[C@]43C)[C@@H]12 | > 4000 | Non-toxic | 
20 | C=C(C)[C@@H]1CC[C@]2(C(=O)NCCOCCOCC(=O)N[C@@H](C)C(=O)O)CC[C@]3(C)[C@H](CC[C@@H]4[C@@]5(C)CC[C@H](O)C(C)(C)[C@@H]5CC[C@]43C)[C@@H]12 | > 4000 | Non-toxic | 
21 | C=C(C)[C@@H]1CC[C@]2(C(=O)NCCOCCOCCNC(C)=O)CC[C@]3(C)[C@H](CC[C@@H]4[C@@]5(C)CC[C@H](O)C(C)(C)[C@@H]5CC[C@]43C)[C@@H]12 | > 4000 | Non-toxic | 
22 | C=C(C)[C@@H]1CC[C@]2(C(=O)NCCOCCOCCNC(=O)C(C)C)CC[C@]3(C)[C@H](CC[C@@H]4[C@@]5(C)CC[C@H](O)C(C)(C)[C@@H]5CC[C@]43C)[C@@H]12 | > 4000 | Non-toxic | 
23 | C=C(C)[C@@H]1CC[C@]2(C(=O)NCCOCCOCCNC(=O)Cc3nnn[nH]3)CC[C@]3(C)[C@H](CC[C@@H]4[C@@]5(C)CC[C@H](O)C(C)(C)[C@@H]5CC[C@]43C)[C@@H]12 | > 4000 | Non-toxic | 
24 | C=C(C)[C@@H]1CC[C@]2(C(=O)NCCCCCCCNC(=O)[C@H](C)NC(=O)OC(C)(C)C)CC[C@]3(C)[C@H](CC[C@@H]4[C@@]5(C)CC[C@H](O)C(C)(C)[C@@H]5CC[C@]43C)[C@@H]12 | 110 | Non-toxic | 
25 | C=C(C)[C@@H]1CC[C@]2(C(=O)NCCCCCCCCNC(=O)[C@H](C)NC(=O)OC(C)(C)C)CC[C@]3(C)[C@H](CC[C@@H]4[C@@]5(C)CC[C@H](O)C(C)(C)[C@@H]5CC[C@]43C)[C@@H]12 | 90 | Non-toxic | 
26 | C=C(C)[C@@H]1CC[C@]2(C(=O)NCCCCCCCCNC(=O)[C@H](CCC(N)=O)NC(=O)OC(C)(C)C)CC[C@]3(C)[C@H](CC[C@@H]4[C@@]5(C)CC[C@H](O)C(C)(C)[C@@H]5CC[C@]43C)[C@@H]12 | 60 | Non-toxic | 
27 | C=C(C)[C@@H]1CC[C@]2(C(=O)NCCCCCCCCNC(=O)[C@@H](NC(=O)OC(C)(C)C)C(C)C)CC[C@]3(C)[C@H](CC[C@@H]4[C@@]5(C)CC[C@H](O)C(C)(C)[C@@H]5CC[C@]43C)[C@@H]12 | 2430 | Non-toxic | 
28 | C=C(C)[C@@H]1CC[C@]2(C(=O)NCCCCCCCCNC(=O)[C@@H]3CCCN3C(=O)OC(C)(C)C)CC[C@]3(C)[C@H](CC[C@@H]4[C@@]5(C)CC[C@H](O)C(C)(C)[C@@H]5CC[C@]43C)[C@@H]12 | 160 | Non-toxic | 
29 | C=C(C)[C@@H]1CC[C@]2(C(=O)NCCCCCCCCCNC(=O)[C@H](CCC(N)=O)NC(=O)OC(C)(C)C)CC[C@]3(C)[C@H](CC[C@@H]4[C@@]5(C)CC[C@H](O)C(C)(C)[C@@H]5CC[C@]43C)[C@@H]12 | 120 | Non-toxic | 
30 | C=C(C)[C@@H]1CC[C@]2(C(=O)NCCCCCCCCCNC(=O)[C@H](C)NC(=O)OC(C)(C)C)CC[C@]3(C)[C@H](CC[C@@H]4[C@@]5(C)CC[C@H](O)C(C)(C)[C@@H]5CC[C@]43C)[C@@H]12 | > 4000 | Non-toxic | 
31 | C=C(C)[C@@H]1CC[C@]2(C(=O)NCCCCCCCCNC(=O)C(CCC#N)NC(=O)OC(C)(C)C)CC[C@]3(C)[C@H](CC[C@@H]4[C@@]5(C)CC[C@H](O)C(C)(C)[C@@H]5CC[C@]43C)[C@@H]12 (some centres not stated) | 80 | Non-toxic | 
32 | C=C(C)[C@@H]1CC[C@]2(C(=O)NCCCCCCC(=O)N[C@@H](CCC(N)=O)C(=O)OC)CC[C@]3(C)[C@H](CC[C@@H]4[C@@]5(C)CC[C@H](O)C(C)(C)[C@@H]5CC[C@]43C)[C@@H]12 | > 4000 | Non-toxic | 
33 | C=C(C)[C@@H]1CC[C@]2(C(=O)NCCCCCCCC(=O)N[C@@H](CCC(N)=O)C(=O)OC)CC[C@]3(C)[C@H](CC[C@@H]4[C@@]5(C)CC[C@H](O)C(C)(C)[C@@H]5CC[C@]43C)[C@@H]12 | 140 | Non-toxic | 
34 | Cc1cc(/C=C/C#N)cc(C)c1Nc1ccnc(Nc2ccc(C#N)cc2)n1 [RILPIVIRINE] |  |  | > 100
